OX1R antag-1: antagonists of human orexin 1 receptor; O43613; CHO/OX1R cells, Fluo-8 calcium fluorescence, orexin A; inhibition, % at 5 µM; hit rate 0.43% among 330,000; AID 434989;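 active = inhibition above its plate's threshold, mean inhibition of all tested compounds on the plate plus 3 SD, cut at about 37% in these data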;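 also: 0% = orexin A challenge wells and 100% = SB-334867-A antagonist wells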
OXTR potentiator: potentiators of human oxytocin receptor | P30559 | CHO-OTR cells, Fluo-8 calcium fluorescence, potentiator mode; 0% = oxytocin EC15, 100% = EC100 | activation, % at 3 µM | hit rate 0.061% among 320,000;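 active = activation above that plate's cutoff, the mean activation of tested compounds plus 3 SD, cut at about 6.6% in these data, passing the limit was not always enough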;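 also: 100% uses oxytocin at 75 nM as the full agonist control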
Target sequence (P30559 whole entry, looked up): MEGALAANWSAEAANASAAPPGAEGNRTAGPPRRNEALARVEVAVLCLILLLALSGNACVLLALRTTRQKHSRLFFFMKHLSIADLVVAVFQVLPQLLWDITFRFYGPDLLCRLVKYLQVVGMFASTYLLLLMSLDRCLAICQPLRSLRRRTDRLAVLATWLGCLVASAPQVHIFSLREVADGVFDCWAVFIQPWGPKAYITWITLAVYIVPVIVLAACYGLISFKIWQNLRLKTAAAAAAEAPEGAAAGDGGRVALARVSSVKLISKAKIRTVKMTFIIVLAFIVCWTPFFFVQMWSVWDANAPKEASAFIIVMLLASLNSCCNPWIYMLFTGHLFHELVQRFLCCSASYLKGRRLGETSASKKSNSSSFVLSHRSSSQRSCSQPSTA
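Assay system: CHO cell line stably expressing human OTR. Reagent: EC15 oxytocin agonist. Dosing: single dose, 3.0 µM nominal final compound concentration. Timing: compound 6 min at room temperature before oxytocin, 100 s read. Signal: kinetic Fluo-8 calcium fluorescence. Controls: oxytocin EC15 low and EC100 high.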
V1R ag counter: activates human V1a receptor in oxytocin agonist counter-screen | CHO-V1R cells, Fluo-8 calcium fluorescence, agonist mode; 0% DMSO, 100% 3 nM vasopressin | hit rate 0.25% among 320,000 | P37288 | activation, % at 3 µM;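 active = activation above the mean activation of all tested compounds plus 3 SD, per screening run, cut at about 20% in these data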;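 also: signal is peak over basal fluorescence ratio across a 100 second FLIPR read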
OXTR ag: agonists of human oxytocin receptor; P30559; CHO-OTR cells, Fluo-8 calcium fluorescence; normalized: DMSO 0%, oxytocin 100%; activation, % at 3 µM; hit rate 0.32% among 320,000; AID 2435;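 active = activation above the mean of all tested compounds plus 3 SD, cutoff set per screening run, cut at about 20% in these data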;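 also: peak over basal fluorescence ratio from a 100 s FLIPR kinetic read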
OX1R antag-2: antagonists of human orexin 1 receptor (OX1R) | O43613 | OX1R-expressing cells, FRET antagonist read-out | inhibition, % at 6.6 µM | hit rate 1.8% among 330,000; in the data active = inhibition mostly above about 38%, no sharp cut-off; inactive = mostly below about 40%;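 also: 0% = agonist challenge alone and 100% = reference antagonist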
CHO parental Ca: signal in parental CHO cells, OX1R antagonist counter-screen. parental CHO-K1, ATP-induced calcium, Fluo-8 fluorescence. inhibition, % at 5.6 µM. hit rate 0.63% among 330,000. AID 463079;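 active = inhibition above that plate's mean sample inhibition plus 3 SD, cut at about 26% in these data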;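 also: 0% = ATP-challenged DMSO wells and 100% = DMSO wells without ATP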
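test system = CHO parental line | reagent = ATP stimulus | measured by = intracellular calcium via Fluo-8 no-wash fluorescent dye | control set = ATP and no-ATP DMSO wells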
OXTR pot confirm: confirmation of human oxytocin receptor potentiators | activation, % at 3 µM | CHO-OTR cells, Fluo-8 calcium fluorescence, potentiation; scaled from low-dose to maximal oxytocin | shares compounds with OXTR potentiator | 180 tested, under 10 active | AID 434985;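 active = mean percent activation over triplicates above a cutoff set from solvent-only control plates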;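 also: compounds tested in the presence of an EC15 dose of oxytocin; 0% = EC15 oxytocin with DMSO and 100% = EC100 oxytocin with DMSO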
V1R ag confirm: human V1a receptor agonism, confirmation | shares compounds with V1R ag counter | CHO-V1R cells, Fluo-8 calcium fluorescence, agonist | activation, % at 3 µM | hit rate 20% among 180;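 active = average activation exceeds primary screen hit cutoff, cut at about 21% in these data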;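 also: peak over basal fluorescence ratio during a 100 s FLIPR read; 0% = DMSO only wells and 100% = 3 nM vasopressin wells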
OXTR counter: activates oxytocin receptor in V1a agonist counter-screen | hit rate 10% among 180 | shares compounds with V1R ag counter | CHO-OTR cells, Fluo-8 calcium fluorescence | activation, % at 3 µM;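 active = mean activation over three repeats above the cutoff from the earlier oxytocin receptor agonist screen, cut at about 20% in these data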;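 also: peak over minimum fluorescence ratio within a 100 second FLIPR read; 0% = DMSO only wells and 100% = oxytocin high control wells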
Starred values were filed as active, the others as inactive; x = no result given. The list is not random: actives were taken first. Their share in the collection is about 2.6%.

SMILES	OX1R antag-1	OXTR potentiator	V1R ag counter	OXTR ag	OX1R antag-2	CHO parental Ca	OXTR pot confirm	others
CN=C1N(C)C[C@@H]2[C@@H]3C(=O)N(C)C(=O)[C@@H]3[C@](Cc3ccccc3)(C(=O)OC)N12	10.9	x	x	x	0.1	4.0	x
COC(=O)c1cc(CNC(=O)c2ccc(S(=O)(=O)N(C)c3ccccc3)cc2)ccc1OC	-1.1	-7.2	23.6*	5.4	12.5	-17.8	x	V1R ag confirm=1.3;OXTR counter=0.0
NNC(=O)c1ccc([N+](=O)[O-])c(CS(=O)(=O)c2ccc(Cl)cc2)c1	1.5	-2.1	0.2	-0.3	32.3	-8.3	x
CC(=O)Nc1ccc(N=Cc2c(O)c(C(=O)Nc3ccccc3)cc3ccccc23)cc1	9.6	-14.5	38.1*	12.9	12.4	31.2*	x	V1R ag confirm=192.9*;OXTR counter=168.6*
CNC(CC(C)C)C(=O)NC1C(=O)NC(CC(N)=O)C(=O)NC2C(=O)NC3C(=O)NC(C(=O)NC(C(=O)O)c4cc(O)cc(O)c4-c4cc3ccc4O)C(O)c3ccc(c(Cl)c3)Oc3cc2cc(c3OC2OC(CO)C(O)C(O)C2OC2CC(C)(N)C(O)C(C)O2)Oc2ccc(cc2Cl)C1O (stereo not given)	-8.1	0.2	0.2	0.4	11.6	5.6	x
COc1ccc(Nc2cc(C(=O)NCCCOC(C)C)c3ccccc3n2)c(OC)c1	-34.5	-8.2	25.4*	-0.1	-2.2	-22.0	x	V1R ag confirm=-0.3;OXTR counter=-1.2
CCc1ccc(C(=O)NNC(=O)CN2C(=O)NC3(CCCC3)C2=O)cc1	-3.1	-6.1	-0.4	1.0	6.8	-4.7	x
O=C(Nc1ccc(N2CCOCC2)cc1)Nc1ccc(Cl)c(Cl)c1	44.9*	-8.5	20.6*	17.3	18.6	51.4*	x	V1R ag confirm=10.7;OXTR counter=10.4
COc1cccc(OCc2cc(C(=O)N(C)CCOc3ccc(C)cc3)no2)c1	-0.8	-11.9	4.3	0.9	17.8	11.0	x
CCSc1nnc(N2C(=O)C(O)=C(C(=O)c3ccco3)C2c2cccc(OC)c2)s1 (stereo not given)	33.3	-5.4	31.4*	5.1	13.0	25.1	x	V1R ag confirm=2.7;OXTR counter=2.7
CCN1CCN(S(=O)(=O)CC2(C)C3CCC2(C)C(=O)C3Br)CC1 (stereo not given)	-2.6	-7.9	1.5	0.5	12.8	-23.5	x
Cc1noc(C)c1C(=O)N(CC(C)C)c1nc2ccccc2s1	-41.7	-12.0	2.7	-0.7	27.6	-35.8	x
CCOc1ccc(CONS(=O)(=O)c2ccc(NC(C)=O)cc2)cc1Cl	-2.2	-18.7	23.0*	11.3	39.0	1.6	x	V1R ag confirm=9.1;OXTR counter=7.6
Nc1c(C(=O)NCc2ccc3c(c2)OCO3)nnn1Cc1ccc(Br)cc1	-3.6	-9.4	36.5*	15.5	-16.4	11.7	x	V1R ag confirm=15.4;OXTR counter=23.1*
Nc1ccc(C(=O)O)c(O)c1	3.4	-7.9	1.1	-0.1	20.3	2.3	x
CCCCNc1nc2ccccc2nc1NS(=O)(=O)c1ccc(F)cc1	-28.6	-15.1	9.0	3.9	11.2	-9.6	x
Cc1ccc2[nH]c(C(=O)N/N=C/c3ccccc3O)c(C)c2c1	-11.7	-15.7	22.3*	5.1	-3.2	11.4	x	V1R ag confirm=1.1;OXTR counter=0.5
N#Cc1c([N+](=O)[O-])cc([N+](=O)[O-])cc1S(=O)(=O)Cc1ccccc1	-2.1	6.0	1.0	-1.5	28.5	16.6	x
CCN(CC)C(=O)Cn1cc(C(=O)C(=O)N2CCN(Cc3ccc4c(c3)OCO4)CC2)c2ccccc21	-24.1	-2.0	1.0	-0.1	6.0	-18.7	x
O=C1c2nccnc2C(=O)N1c1ccc(F)cc1	-9.5	10.5*	1.2	1.3	0.9	-10.4	-0.8
C=CCn1c(N2CCCC2)nc2c1c(=O)[nH]c(=O)n2C	-8.3	10.6*	-0.6	0.4	8.0	-6.2	-5.2
COc1ccc2c(=O)c(-c3nc(C)cs3)coc2c1	-19.3	4.2	-0.6	-1.6	24.2	-17.1	x
N/C(=N\OC(=O)c1ccc2ccccc2c1)c1ccccc1Cl	-15.8	-9.9	-0.2	-0.4	21.0	-20.1	x
Cc1cc(C)c2nc(N(CCCN(C)C)C(=O)c3ccc(S(=O)(=O)N4CC(C)OC(C)C4)cc3)sc2c1 (stereo not given)	-33.8	-11.7	2.1	6.6	25.2	-1.3	x
c1ccc(Nc2ccccc2Nc2ccccn2)nc1	49.7*	-4.6	49.5*	10.2	56.1*	49.0*	x	V1R ag confirm=-0.5;OXTR counter=-0.6
SMILES	OX1R antag-1	OXTR potentiator	V1R ag counter	OXTR ag	OX1R antag-2	CHO parental Ca	OXTR pot confirm	others
O=C(NC(=S)NCCc1ccccn1)c1ccco1	-10.8	-0.1	116.7*	-0.5	3.3	-12.8	x	V1R ag confirm=0.0;OXTR counter=0.1
COc1cc(OC)cc(C(=O)N[C@H](C(=O)NC2CCCc3ccccc32)C(C)C)c1 (stereo not given in full)	-11.0	-0.2	-0.6	-2.2	31.8	-31.3	x
C[C@]12CCC(O)CC1=CCC1C2CC[C@]2(C)/C(=N\NC(N)=S)CCC12 (stereo not given in full)	-2.1	-13.8	5.8	2.2	-0.5	6.0	x
O=C(CCCNS(=O)(=O)c1cccc2nsnc12)N1CCCCC1	-13.6	-17.5	0.6	0.2	50.6	3.1	x
COC(=O)CSc1[nH]c2ccc(F)cc2c1[N+](=O)[O-]	-21.2	9.0*	0.5	-0.1	64.6	-7.1	-1.2
O=C(NC(=S)Nc1ccccc1N1CCOCC1)c1ccc(Br)cc1	-37.4	13.8*	1.3	-1.0	23.1	-42.7	3.5
N#Cc1ccc(OCC(=O)Nc2cccc(S(=O)(=O)NC3=NCCCCC3)c2)cc1	-25.6	-6.5	1.7	-0.4	10.2	-17.5	x
CCOC(=O)N1CCN(c2cc(C)c(C(C)=O)cc2F)CC1	1.0	-10.3	4.6	5.0	8.8	-23.7	x
O=C(Cn1ccccc1=S)c1ccc(Cl)c(Cl)c1	2.9	-11.5	0.5	-1.1	-2.6	-16.0	x
CN(CC(=O)Nc1ccccc1Br)C(=O)c1cccnc1Nc1cccc(C(F)(F)F)c1	-32.8	-6.8	0.8	0.9	24.3	-20.2	x
CCOC(=O)c1[nH]c(CN2CCN(c3ccc(OC)cc3)CC2)c(C(=O)OCC)c1C	-12.6	-29.0	23.7*	17.6	1.4	-11.6	x	V1R ag confirm=12.0;OXTR counter=21.8*
CCCOc1ccc(-c2c(C(=O)N/N=C/c3ccncc3)nnn2-c2nonc2N)cc1	-22.3	-13.1	21.3*	8.7	14.0	-22.2	x	V1R ag confirm=-0.4;OXTR counter=-0.5
COC(=O)Cn1c(=NC(=O)CSCC(=O)NC2CCCCC2)sc2cc(OC)ccc21	-20.2	17.2*	-0.9	-0.8	17.9	-21.5	-3.7
O=C(NCC1CCCO1)C1CCCN1C(=O)Nc1ccc(Cl)c(Cl)c1 (stereo not given)	-8.5	-6.6	-0.4	0.1	4.6	-3.6	x
COCCCN1C(=O)c2ccc(C(=O)O)cc2C1=O	-0.4	-6.8	-0.2	-0.6	16.5	-3.2	x
CCOC(=O)[C@H]1[C@H]2COc3ccc(Cl)cc3[C@@H]2N2C(=O)c3cc(F)c(F)cc3NC(=O)[C@@]12C	-21.5	-2.6	-0.8	-0.7	7.9	-16.1	x
S=c1[nH]nc(-c2ccncc2)n1/N=C/c1cn(-c2ccccc2)nc1-c1ccccc1	-58.5	20.5*	1.0	-0.3	52.1*	-67.9	7.5*
